# Reference: ChEMBL document CHEMBL1128260, “3-deaza- and 7-deaza-5'-noraristeromycin and their antiviral properties” (1995)
# How the values were obtained:
# Assay type in all cases: functional
# MDCK [1] = assay: The minimum inhibitory concentration required to reduce Influenza B virus induced cytopathicity by 50% was measured on MDCK cells; conditions: Canis lupus familiaris
# How it was run: (§1)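 Confluent cell monolayers in microtiter trays were inoculated with 100 CCID50 of virus and allowed 1 h adsorption, then residual virus was removed. Cultures were incubated with varying compound concentrations (400, 200, 100, ... µg/mL). Cytopathicity was scored once it was complete in the untreated infected controls. The value is the concentration reducing virus-induced cytopathicity by 50%.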
# E6SM [2] = assay: The minimum inhibitory concentration required to reduce TK HSV-1 (B2006) virus induced cytopathicity by 50% in E6SM cells; conditions: Homo sapiens; how it was run: as §1
# HeLa [3] = assay: The minimum inhibitory concentration required to reduce Coxsackie B4 virus induced cytopathicity by 50% in HeLa cells.; conditions: Homo sapiens; how it was run: as §1
# Vero [4] = assay: Tested for concentration required to cause a microscopically detectable alteration of Vero cell morphology; conditions: Chlorocebus sabaeus; read-out: MIC50
# How it was run: (§2)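 Confluent E6SM, HeLa, Vero or MDCK cell cultures exposed to varying test-compound concentrations and examined microscopically. The value is the concentration causing a microscopically detectable alteration of normal cell morphology.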
# HeLa [5] = assay: The minimum inhibitory concentration required to reduce Vesicular Stomatitis Virus induced cytopathicity by 50% in HeLa cells; conditions: Homo sapiens; how it was run: as §1
# Vero [6] = assay: The minimum inhibitory concentration required to reduce Arenavirus (Junin) induced cytopathicity by 50% was measured on Vero cells; conditions: Chlorocebus sabaeus; how it was run: as §1
# CCRF-CEM [7] = assay: Tested for concentration required to cause a microscopically detectable alteration of CEM cell morphology; conditions: Homo sapiens
# E6SM [8] = assay: The minimum inhibitory concentration required to reduce TK-HSV-1(VMW 1837) virus induced cytopathicity by 50% in E6SM cells; conditions: Homo sapiens; how it was run: as §1
# Vero [9] = assay: The minimum inhibitory concentration required to reduce Arenavirus (Tacaribe) induced cytopathicity by 50% was measured on Vero cells; conditions: Chlorocebus sabaeus; how it was run: as §1
# Vero [10] = assay: The minimum inhibitory concentration required to reduce forest virus (ATCC VR-67) induced cytopathicity by 50% in Vero cells; conditions: Chlorocebus sabaeus; how it was run: as §1
# HEL [11] = assay: The minimum inhibitory concentration required to reduce VZV(Oka) virus induced cytopathicity by 50% was measured on HEL cells; conditions: Homo sapiens; how it was run: as §1
# Vero [12] = assay: The minimum inhibitory concentration required to reduce Reo-1 virus (ATCC VR-230) induced cytopathicity by 50% was measured in Vero cells; conditions: Chlorocebus sabaeus; how it was run: as §1
# E6SM [13] = assay: Tested for concentration required to cause a microscopically detectable alteration of E6SM cell morphology; conditions: Homo sapiens; read-out: MIC50; how it was run: as §2
# HeLa [14] = assay: The minimum inhibitory concentration required to reduce Polio-1 virus induced cytopathicity by 50% in HeLa cells; conditions: Homo sapiens; how it was run: as §1
# HeLa [15] = assay: Tested for concentration required to cause a microscopically detectable alteration of HeLa cell morphology; conditions: Homo sapiens; read-out: MIC50; how it was run: as §2
# E6SM [16] = assay: The minimum inhibitory concentration required to reduce HSV-1(KOS) virus induced cytopathicity by 50% was measured on E6SM cells; conditions: Homo sapiens; how it was run: as §1
# HEL [17] = assay: The minimum inhibitory concentration required to reduce TK-VZV(YS-R) virus induced cytopathicity by 50% was measured on HEL cells; conditions: Homo sapiens; how it was run: as §1
# MDCK [18] = assay: The minimum inhibitory concentration required to reduce Influenza A virus induced cytopathicity by 50% was measured on MDCK cells; conditions: Canis lupus familiaris; how it was run: as §1
# E6SM [19] = assay: The minimum inhibitory concentration required to reduce Vesicular Stomatitis Virus induced cytopathicity by 50% in E6SM cells; conditions: Homo sapiens; how it was run: as §1
# HEL [20] = assay: The minimum inhibitory concentration required to reduce CMV(Davis) virus induced cytopathicity by 50% was measured on HEL cells; conditions: Homo sapiens; how it was run: as §1
# CCRF-CEM [21] = assay: The minimum inhibitory concentration required to reduce HIV-1(IIIB) virus induced cytopathicity by 50% was measured on CEM cells; conditions: Homo sapiens
# How it was run: (§3)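 CEM cells at 250,000-300,000 cells/mL were infected with HIV-1 (IIIB) or HIV-2 (ROD) at 100 CCID50/mL. The infected suspension was added to serial compound dilutions and incubated 4 days at 37 °C. Cultures were then examined for syncytium (giant cell) formation, and the 50% inhibitory concentration was recorded.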
# E6SM [22] = assay: The minimum inhibitory concentration required to reduce HSV-2(G) virus induced cytopathicity by 50% was measured on E6SM cells; conditions: Homo sapiens; how it was run: as §1
# HEL [23] = assay: The minimum inhibitory concentration required to reduce TK-VZV(07-1) virus induced cytopathicity by 50% was measured on HEL cells; conditions: Homo sapiens; how it was run: as §1
# Vero [24] = assay: The minimum inhibitory concentration required to reduce Sindbis virus ([…]) induced cytopathicity by 50% in Vero cells; conditions: Chlorocebus sabaeus; how it was run: as §1
# CCRF-CEM [25] = assay: The minimum inhibitory concentration required to reduce HIV-2(ROD) virus induced cytopathicity by 50% was measured on CEM cells; conditions: Homo sapiens; how it was run: as §3
# HEL [26] = assay: The minimum inhibitory concentration required to reduce VZV(YS) virus induced cytopathicity by 50% was measured on HEL cells; conditions: Homo sapiens; how it was run: as §1
# HEL [27] = assay: The minimum inhibitory concentration required to reduce CMV(AD-169) virus induced cytopathicity by 50% was measured on HEL cells; conditions: Homo sapiens; how it was run: as §1
# E6SM [28] = assay: The minimum inhibitory concentration required to reduce Vaccinia virus induced cytopathicity by 50% in E6SM cells; conditions: Homo sapiens; how it was run: as §1
# HEL [29] = assay: Tested for the concentration required to cause a microscopically detectable alteration of HEL cell morphology; conditions: Homo sapiens; read-out: MIC50
# [30] = tested on: Respiratory syncytial virus; assay: The minimum inhibitory concentration required to reduce RSV(Long) virus induced cytopathicity by 50% in HeLa cells; conditions: human respiratory syncytial virus; how it was run: as §1
# MDCK [31] = assay: Tested for the concentration required to cause a microscopically detectable alteration of MCDK cell morphology; conditions: Canis lupus familiaris; read-out: MIC50; how it was run: as §2
# Vero [32] = assay: The minimum inhibitory concentration required to reduce Parainfluenza virus type 3(ATCC VR-93) induced cytopathicity by 50% in Vero cells; conditions: Chlorocebus sabaeus; how it was run: as §1
SMILES,MIC50 (MDCK [1]),MIC50 (HeLa [3]),Minimum cytotoxic concentration (Vero [4]),MIC50 (HeLa [5]),MIC50 (Vero [6]),MIC50 (Vero [9]),MIC50 (Vero [10]),MIC50 (HEL [11]),MIC50 (Vero [12]),minimum cytotoxic concentration (microscopic alteration of cell morphology) (E6SM [13]),MIC50 (HeLa [14]),Minimum cytotoxic concentration (HeLa [15]),MIC50 (E6SM [16]),MIC50 (MDCK [18]),MIC50 (E6SM [19]),MIC50 (HEL [20]),MIC50 (E6SM [22]),MIC50 (Vero [24]),MIC50 (HEL [26]),MIC50 (HEL [27]),other results
Nc1ncnc2c1ccn2[C@H]1C[C@@H](O)[C@H](O)[C@@H]1O,> 200 µg/mL,> 400 µg/mL,> 400 µg/mL,300 µg/mL,> 20 µg/mL,> 20 µg/mL,> 200 µg/mL,> 40 µg/mL,> 200 µg/mL,> 400 µg/mL,> 400 µg/mL,> 400 µg/mL,300 µg/mL,> 200 µg/mL,70 µg/mL,> 40 µg/mL,> 400 µg/mL,> 200 µg/mL,> 40 µg/mL,> 40 µg/mL,MIC50 (E6SM [2]): 300 µg/mL; MIC50 (CCRF-CEM [7]): > 500 µg/mL; MIC50 (E6SM [8]): 300 µg/mL; MIC50 (HEL [17]): > 40 µg/mL; MIC50 (CCRF-CEM [21]): > 500 µg/mL; MIC50 (HEL [23]): > 40 µg/mL; MIC50 (CCRF-CEM [25]): > 500 µg/mL; MIC50 (E6SM [28]): 150 µg/mL; Minimum cytotoxic concentration (MCC) (HEL [29]): > 200 µg/mL; MIC50 [30]: 100 µg/mL; Minimum cytotoxic concentration (MDCK [31]): > 200 µg/mL; MIC50 (Vero [32]): 100 µg/mL
"Nc1nccc2c1ncn2C1CC(O)C(O)C1O (single isomer, unassigned; (-))",> 200 µg/mL,> 400 µg/mL,> 200 µg/mL,2 µg/mL,> 40 µg/mL,> 40 µg/mL,> 200 µg/mL,> 40 µg/mL,7 µg/mL,> 400 µg/mL,> 400 µg/mL,> 400 µg/mL,> 400 µg/mL,150 µg/mL,0.7 µg/mL,> 40 µg/mL,> 400 µg/mL,> 200 µg/mL,> 40 µg/mL,> 40 µg/mL,MIC50 (E6SM [2]): 300 µg/mL; MIC50 (CCRF-CEM [7]): 27 µg/mL; MIC50 (E6SM [8]): 300 µg/mL; MIC50 (HEL [17]): > 40 µg/mL; MIC50 (CCRF-CEM [21]): > 20 µg/mL; MIC50 (HEL [23]): > 30 µg/mL; MIC50 (CCRF-CEM [25]): > 20 µg/mL; MIC50 (E6SM [28]): 0.4 µg/mL; Minimum cytotoxic concentration (MCC) (HEL [29]): > 200 µg/mL; MIC50 [30]: > 150 µg/mL; Minimum cytotoxic concentration (MDCK [31]): > 200 µg/mL; MIC50 (Vero [32]): 1 µg/mL
Nc1ncnc2c1ncn2[C@@H]1C=C(CO)[C@@H](O)[C@H]1O [NEOPLANOCIN A],> 4 µg/mL,> 40 µg/mL,40 µg/mL,2 µg/mL,1 µg/mL,1 µg/mL,7 µg/mL,4 µg/mL,0.7 µg/mL,100 µg/mL,> 40 µg/mL,1 µg/mL,70 µg/mL,0.3 µg/mL,2 µg/mL,0.4 µg/mL,> 100 µg/mL,2 µg/mL,5 µg/mL,0.6 µg/mL,MIC50 (E6SM [2]): 20 µg/mL; MIC50 (E6SM [8]): 70 µg/mL; MIC50 (HEL [17]): 3 µg/mL; MIC50 (HEL [23]): 4 µg/mL; MIC50 (E6SM [28]): 0.2 µg/mL; Minimum cytotoxic concentration (MCC) (HEL [29]): 20 µg/mL; MIC50 [30]: > 1.2 µg/mL; Minimum cytotoxic concentration (MDCK [31]): 4 µg/mL; MIC50 (Vero [32]): 0.2 µg/mL
Nc1ncnc2c1ncn2[C@@H]1C[C@H](O)[C@@H](O)[C@H]1O [NORARISTEROMYCIN],> 100 µg/mL,> 400 µg/mL,> 400 µg/mL,0.2 µg/mL,6 µg/mL,8 µg/mL,> 400 µg/mL,> 50 µg/mL,0.7 µg/mL,> 400 µg/mL,> 400 µg/mL,> 400 µg/mL,> 400 µg/mL,> 100 µg/mL,0.1 µg/mL,0.03 µg/mL,> 400 µg/mL,> 400 µg/mL,> 50 µg/mL,0.01 µg/mL,MIC50 (CCRF-CEM [7]): 0.4 µg/mL; MIC50 (CCRF-CEM [21]): > 0.16 µg/mL; MIC50 (CCRF-CEM [25]): > 0.16 µg/mL; MIC50 (E6SM [28]): 0.04 µg/mL; Minimum cytotoxic concentration (MCC) (HEL [29]): 50 µg/mL; MIC50 [30]: > 200 µg/mL; Minimum cytotoxic concentration (MDCK [31]): > 400 µg/mL; MIC50 (Vero [32]): 0.07 µg/mL
